This note sets out measurements from ChEMBL document CHEMBL3352355, “Synthesis of novel polysubstituted (2SR,4RS)-2-heteroaryltetrahydro-1,4-epoxy-1-benzazepines and cis-2-heteroaryl-4-hydroxytetrahydro-1H-1-benzazepines as antiparasitic agents” (Eur J Med Chem, 2014).

Broadly, the IC50 is the concentration that inhibits the measured activity by half. As usually defined, the CC50 is the concentration at which the toxic effect on the cells reaches its halfway point.

One data set concerns Trypanosoma cruzi. Kind of data set: Antiparasitic activity against epimastigote stage of Trypanosoma cruzi infected in Vero cells assessed as parasite growth inhibition […] by hemocytometery. Type of data set: functional, organism-based.
Details: not given
The method in brief: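 Exponential-phase T. cruzi Sylvio X10 epimastigotes (LIT medium with hiFCS) or L. (L.) infantum MHOM/BR/74/PP75 promastigotes (RPMI 1640, hemin, HEPES, 10% hiFCS) were exposed to threefold serial dilutions (0.3–300 µg/mL) for 72 h at 28 °C. Viable parasites were counted by hemocytometer with 0.25% eosin yellow. IC50 came from sigmoidal regression, given as mean ± SD.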
For the molecule `c1coc([C@@H]2C[C@H]3Cc4ccccc4N2O3)c1` (racemic), the half-inhibitory concentration (IC50) stood at 229 µM.
The same measure, in the same setting: to `Cc1ccsc1[C@@H]1C[C@H](O)Cc2cc(Cl)ccc2N1` (relative stereo) belongs 47.9 µM.
Same read-out and setting: to `Brc1ccc([C@@H]2C[C@H]3Cc4ccccc4N2O3)s1` (racemic) belongs 62.2 µM; to `Fc1ccc2c(c1)C[C@@H]1C[C@@H](c3ccco3)N2O1` (racemic), 47.7 µM.
Same read-out and setting: to `FC(F)(F)Oc1ccc2c(c1)C[C@@H]1C[C@@H](c3cccs3)N2O1` (racemic) belongs 143 µM; to `Fc1ccc2c(c1)C[C@@H]1C[C@@H](c3ccoc3)N2O1` (racemic), 151 µM; to `O[C@@H]1Cc2cc(Cl)ccc2N[C@H](c2cccs2)C1` (relative stereo), 95.1 µM.
On to `Cn1cccc1[C@@H]1C[C@H]2Cc3cc(F)ccc3N1O2` (mixture of isomers), for which the IC50 turned out to be 414 µM.
The same measure, in the same setting: to `O=[N+]([O-])c1ccc([C@@H]2C[C@H]3Cc4cc(OC(F)(F)F)ccc4N2O3)o1` (racemic) belongs above 843 µM; to `Cc1ccc([C@@H]2C[C@H]3Cc4cc(F)ccc4N2O3)s1` (racemic), 30.9 µM.

The next data set deals with Trypanosoma cruzi. Kind of data set: Antiparasitic activity against amastigote stage of Trypanosoma cruzi infected in Vero cells assessed as parasite growth inhibition after 24 hrs by hemocytometery. Type of data set: functional, organism-based. To be noted: Trypanosoma cruzi, Vero, 24 h; read-out: IC50. The method in brief: (§1)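 Host cells were Vero for T. cruzi (infected with tissue-derived trypomastigotes) and THP-1 (PMA-transformed, 10 ng/mL) for L. (L.) infantum (infected with late-phase promastigotes), at 1:10 cell:parasite for 24 h. Serial dilutions were given as two doses, the second on day 3 with a medium change. Read-out was % infected cells on methanol-fixed, Giemsa-stained slides (300 cells). IC50 came from sigmoidal regression; experiments in duplicate, concentrations in triplicate.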
`c1coc([C@@H]2C[C@H]3Cc4ccccc4N2O3)c1` (racemic): the IC50 is above 440 µM.
On the same count and under the same terms, to `Cc1ccsc1[C@@H]1C[C@H](O)Cc2cc(Cl)ccc2N1` (relative stereo) belongs 41.5 µM; to `Brc1ccc([C@@H]2C[C@H]3Cc4ccccc4N2O3)s1` (racemic), 137 µM; to `Fc1ccc2c(c1)C[C@@H]1C[C@@H](c3ccco3)N2O1` (racemic), 70.1 µM.
Same read-out and setting: to `FC(F)(F)Oc1ccc2c(c1)C[C@@H]1C[C@@H](c3cccs3)N2O1` (racemic) belongs 73.9 µM; to `Fc1ccc2c(c1)C[C@@H]1C[C@@H](c3ccoc3)N2O1` (racemic), above 408 µM.
As for `O[C@@H]1Cc2cc(Cl)ccc2N[C@H](c2cccs2)C1` (relative stereo), the IC50 is above 119 µM.
Regarding `Cn1cccc1[C@@H]1C[C@H]2Cc3cc(F)ccc3N1O2` (mixture of isomers), the IC50 was above 387 µM.
The same measure, in the same setting: to `O=[N+]([O-])c1ccc([C@@H]2C[C@H]3Cc4cc(OC(F)(F)F)ccc4N2O3)o1` (racemic) belongs above 281 µM; to `Cc1ccc([C@@H]2C[C@H]3Cc4cc(F)ccc4N2O3)s1` (racemic), above 364 µM.

System in another data set: not listed separately
Kind of data set: Selectivity index, ratio of CC50 for human THP1 cells to IC50 for promastigote stage of Leishmania infantum. Type of data set: functional, THP-1.
Details: not given
The method in brief: (§2)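 Selectivity index was calculated as CC50 in Vero (T. cruzi) or THP-1 (L. infantum) cells divided by parasite IC50. Both values came from 72 h mammalian-cell MTT assays and the parasite assays; SI ≥ 3 was defined as parasite-selective.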
On to `c1coc([C@@H]2C[C@H]3Cc4ccccc4N2O3)c1` (racemic), for which the “Selectivity Index” value is 14.7.
Regarding `Cc1ccsc1[C@@H]1C[C@H](O)Cc2cc(Cl)ccc2N1` (relative stereo), the “Selectivity Index” value is recorded as 2.5.
Same read-out and setting: to `Brc1ccc([C@@H]2C[C@H]3Cc4ccccc4N2O3)s1` (racemic) belongs 34.7; to `Fc1ccc2c(c1)C[C@@H]1C[C@@H](c3ccco3)N2O1` (racemic), above 14.7; to `FC(F)(F)Oc1ccc2c(c1)C[C@@H]1C[C@@H](c3cccs3)N2O1` (racemic), above 1.2.
As for `Fc1ccc2c(c1)C[C@@H]1C[C@@H](c3ccoc3)N2O1` (racemic), the “Selectivity Index” value is 11.9.
Still for that read-out and setting: to `O[C@@H]1Cc2cc(Cl)ccc2N[C@H](c2cccs2)C1` (relative stereo) belongs 2.3; to `Cn1cccc1[C@@H]1C[C@H]2Cc3cc(F)ccc3N1O2` (mixture of isomers), 6.9; to `O=[N+]([O-])c1ccc([C@@H]2C[C@H]3Cc4cc(OC(F)(F)F)ccc4N2O3)o1` (racemic), 6.1.
Same read-out and setting: to `Cc1ccc([C@@H]2C[C@H]3Cc4cc(F)ccc4N2O3)s1` (racemic) belongs 2.5.

System in the next data set: not listed separately
Kind of data set: Cytotoxicity against human THP1 cells. Type of data set: cell-based. To be noted: THP-1 cells. The method in brief: (§3)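 Vero monolayers or THP-1 cells (made adherent with 10 ng/mL PMA), in RPMI 1640 with 10% hiFCS, were exposed to compound (0.3–300 µg/mL) for 72 h at 37 °C, 5% CO2. Viability was measured by MTT, with formazan dissolved in DMSO and read at 580 nm. % cytotoxicity was calculated against untreated cells; CC50 came from sigmoidal regression, given as mean ± SD.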
The molecule `c1coc([C@@H]2C[C@H]3Cc4ccccc4N2O3)c1` (racemic) registered a CC50 of 663 µM.
On the same count and under the same terms, the value for `Cc1ccsc1[C@@H]1C[C@H](O)Cc2cc(Cl)ccc2N1` (relative stereo) was 181 µM.
Still for that read-out and setting: the value for `Brc1ccc([C@@H]2C[C@H]3Cc4ccccc4N2O3)s1` (racemic) was 1250 µM.
Molecule `Fc1ccc2c(c1)C[C@@H]1C[C@@H](c3ccco3)N2O1` (racemic) showed a CC50 above 1220 µM.
Still for that read-out and setting: to `FC(F)(F)Oc1ccc2c(c1)C[C@@H]1C[C@@H](c3cccs3)N2O1` (racemic) belongs above 306 µM; to `Fc1ccc2c(c1)C[C@@H]1C[C@@H](c3ccoc3)N2O1` (racemic), above 1220 µM.
Still for that read-out and setting: to `O[C@@H]1Cc2cc(Cl)ccc2N[C@H](c2cccs2)C1` (relative stereo) belongs 115 µM; to `Cn1cccc1[C@@H]1C[C@H]2Cc3cc(F)ccc3N1O2` (mixture of isomers), 2180 µM.
The same measure, in the same setting: the value for `O=[N+]([O-])c1ccc([C@@H]2C[C@H]3Cc4cc(OC(F)(F)F)ccc4N2O3)o1` (racemic) was 404 µM; that for `Cc1ccc([C@@H]2C[C@H]3Cc4cc(F)ccc4N2O3)s1` (racemic) was 234 µM.

Another data set concerns Leishmania infantum. In words: Antiparasitic activity against promastigote stage of Leishmania infantum assessed as parasite growth inhibition after 72 hrs by hemocytometery.
Details: not given
For `c1coc([C@@H]2C[C@H]3Cc4ccccc4N2O3)c1` (racemic), the IC50 stood at 45.3 µM.
On the same count and under the same terms, to `Cc1ccsc1[C@@H]1C[C@H](O)Cc2cc(Cl)ccc2N1` (relative stereo) belongs 72.9 µM.
The same measure, in the same setting: the value for `Brc1ccc([C@@H]2C[C@H]3Cc4ccccc4N2O3)s1` (racemic) was 36.1 µM.
As to `Fc1ccc2c(c1)C[C@@H]1C[C@@H](c3ccco3)N2O1` (racemic), the IC50 was 83.2 µM.
Same read-out and setting: the value for `FC(F)(F)Oc1ccc2c(c1)C[C@@H]1C[C@@H](c3cccs3)N2O1` (racemic) was 256 µM; that for `Fc1ccc2c(c1)C[C@@H]1C[C@@H](c3ccoc3)N2O1` (racemic) was 103 µM; that for `O[C@@H]1Cc2cc(Cl)ccc2N[C@H](c2cccs2)C1` (relative stereo) was 49.5 µM.
Still for that read-out and setting: to `Cn1cccc1[C@@H]1C[C@H]2Cc3cc(F)ccc3N1O2` (mixture of isomers) belongs 316 µM; to `O=[N+]([O-])c1ccc([C@@H]2C[C@H]3Cc4cc(OC(F)(F)F)ccc4N2O3)o1` (racemic), 66.6 µM; to `Cc1ccc([C@@H]2C[C@H]3Cc4cc(F)ccc4N2O3)s1` (racemic), 92 µM.

System in another data set: not listed separately
In words: Selectivity index, ratio of CC50 for African green monkey Vero cells to IC50 for amastigote stage of Trypanosoma cruzi. The data set is classed as functional.
Details: not given
The method in brief: as §2
For the molecule `Cc1ccsc1[C@@H]1C[C@H](O)Cc2cc(Cl)ccc2N1` (relative stereo), the “Selectivity Index” value came to 4.8.
Regarding `Brc1ccc([C@@H]2C[C@H]3Cc4ccccc4N2O3)s1` (racemic), the “Selectivity Index” value is listed as 13.2.
On the same count and under the same terms, to `Fc1ccc2c(c1)C[C@@H]1C[C@@H](c3ccco3)N2O1` (racemic) belongs above 5.8; to `FC(F)(F)Oc1ccc2c(c1)C[C@@H]1C[C@@H](c3cccs3)N2O1` (racemic), above 4.1.

A further data set deals with Leishmania infantum. Kind of data set: Antiparasitic activity against amastigote stage of Leishmania infantum infected in THP1 cells assessed as parasite growth inhibition after 24 hrs by hemocytometery. Type of data set: functional, organism-based, THP-1. To be noted: Leishmania infantum, THP-1, 24 h; read-out: IC50. The method in brief:
as §1
As to `c1coc([C@@H]2C[C@H]3Cc4ccccc4N2O3)c1` (racemic), the IC50 was above 440 µM.
Still for that read-out and setting: the value for `Cc1ccsc1[C@@H]1C[C@H](O)Cc2cc(Cl)ccc2N1` (relative stereo) was above 341 µM; that for `Brc1ccc([C@@H]2C[C@H]3Cc4ccccc4N2O3)s1` (racemic) was above 312 µM; that for `Fc1ccc2c(c1)C[C@@H]1C[C@@H](c3ccco3)N2O1` (racemic) was above 136 µM.
Still for that read-out and setting: the value for `FC(F)(F)Oc1ccc2c(c1)C[C@@H]1C[C@@H](c3cccs3)N2O1` (racemic) was above 306 µM; that for `Fc1ccc2c(c1)C[C@@H]1C[C@@H](c3ccoc3)N2O1` (racemic) was above 408 µM.
`O[C@@H]1Cc2cc(Cl)ccc2N[C@H](c2cccs2)C1` (relative stereo): the IC50 was above 119 µM.
Same read-out and setting: to `Cn1cccc1[C@@H]1C[C@H]2Cc3cc(F)ccc3N1O2` (mixture of isomers) belongs above 387 µM.
On the same count and under the same terms, the value for `O=[N+]([O-])c1ccc([C@@H]2C[C@H]3Cc4cc(OC(F)(F)F)ccc4N2O3)o1` (racemic) was above 281 µM.
Still for that read-out and setting: the value for `Cc1ccc([C@@H]2C[C@H]3Cc4cc(F)ccc4N2O3)s1` (racemic) was above 121 µM.

System in another data set: not listed separately
Kind of data set: Cytotoxicity against African green monkey Vero cells. The data set is classed as cell-based. The conditions noted are these: chlorocebus sabaeus. The method in brief:
as §3
Turning to `c1coc([C@@H]2C[C@H]3Cc4ccccc4N2O3)c1` (racemic), it took 1560 µM to reach half-maximal cytotoxicity (CC50).
The same measure, in the same setting: to `Cc1ccsc1[C@@H]1C[C@H](O)Cc2cc(Cl)ccc2N1` (relative stereo) belongs 200 µM; to `Brc1ccc([C@@H]2C[C@H]3Cc4ccccc4N2O3)s1` (racemic), 1800 µM.
Consider `Fc1ccc2c(c1)C[C@@H]1C[C@@H](c3ccco3)N2O1` (racemic), for which the CC50 is above 408 µM.
The same measure, in the same setting: to `FC(F)(F)Oc1ccc2c(c1)C[C@@H]1C[C@@H](c3cccs3)N2O1` (racemic) belongs above 306 µM.
On to `Fc1ccc2c(c1)C[C@@H]1C[C@@H](c3ccoc3)N2O1` (racemic), for which the CC50 was above 1220 µM.
Still for that read-out and setting: to `O[C@@H]1Cc2cc(Cl)ccc2N[C@H](c2cccs2)C1` (relative stereo) belongs 164 µM; to `Cn1cccc1[C@@H]1C[C@H]2Cc3cc(F)ccc3N1O2` (mixture of isomers), 533 µM; to `O=[N+]([O-])c1ccc([C@@H]2C[C@H]3Cc4cc(OC(F)(F)F)ccc4N2O3)o1` (racemic), 214 µM.
The molecule `Cc1ccc([C@@H]2C[C@H]3Cc4cc(F)ccc4N2O3)s1` (racemic) displayed a CC50 of 944 µM.

System in the next data set: not listed separately
In words: Selectivity index, ratio of CC50 for African green monkey Vero cells to IC50 for epimastigote stage of Trypanosoma cruzi. The data set is classed as functional.
Details: not given
The method in brief: as §2
As to `c1coc([C@@H]2C[C@H]3Cc4ccccc4N2O3)c1` (racemic), the “Selectivity Index” value is reported as 6.8.
Same read-out and setting: to `Cc1ccsc1[C@@H]1C[C@H](O)Cc2cc(Cl)ccc2N1` (relative stereo) belongs 4.2; to `Brc1ccc([C@@H]2C[C@H]3Cc4ccccc4N2O3)s1` (racemic), 28.9; to `Fc1ccc2c(c1)C[C@@H]1C[C@@H](c3ccco3)N2O1` (racemic), above 8.6.
Still for that read-out and setting: the value for `FC(F)(F)Oc1ccc2c(c1)C[C@@H]1C[C@@H](c3cccs3)N2O1` (racemic) was above 2.1.
On the same count and under the same terms, to `Fc1ccc2c(c1)C[C@@H]1C[C@@H](c3ccoc3)N2O1` (racemic) belongs above 8.1.
`O[C@@H]1Cc2cc(Cl)ccc2N[C@H](c2cccs2)C1` (relative stereo): the “Selectivity Index” value was 1.7.
Same read-out and setting: to `Cn1cccc1[C@@H]1C[C@H]2Cc3cc(F)ccc3N1O2` (mixture of isomers) belongs 1.3; to `Cc1ccc([C@@H]2C[C@H]3Cc4cc(F)ccc4N2O3)s1` (racemic), 30.6.
